Test results published in ChEMBL document CHEMBL3763106, “Glucose-derived spiro-isoxazolines are anti-hyperglycemic agents against type 2 diabetes through glycogen phosphorylase inhibition” (Eur J Med Chem, 2016).
Active and inactive are the calls of the source. The rule behind the calls is not given here.

Assays:
[1] = target: T1, Glycogen phosphorylase, muscle form (Oryctolagus cuniculus, UniProt P00489); assay: Inhibition of rabbit muscle glycogen phosphorylase b
T1 sequence (P00489 whole entry): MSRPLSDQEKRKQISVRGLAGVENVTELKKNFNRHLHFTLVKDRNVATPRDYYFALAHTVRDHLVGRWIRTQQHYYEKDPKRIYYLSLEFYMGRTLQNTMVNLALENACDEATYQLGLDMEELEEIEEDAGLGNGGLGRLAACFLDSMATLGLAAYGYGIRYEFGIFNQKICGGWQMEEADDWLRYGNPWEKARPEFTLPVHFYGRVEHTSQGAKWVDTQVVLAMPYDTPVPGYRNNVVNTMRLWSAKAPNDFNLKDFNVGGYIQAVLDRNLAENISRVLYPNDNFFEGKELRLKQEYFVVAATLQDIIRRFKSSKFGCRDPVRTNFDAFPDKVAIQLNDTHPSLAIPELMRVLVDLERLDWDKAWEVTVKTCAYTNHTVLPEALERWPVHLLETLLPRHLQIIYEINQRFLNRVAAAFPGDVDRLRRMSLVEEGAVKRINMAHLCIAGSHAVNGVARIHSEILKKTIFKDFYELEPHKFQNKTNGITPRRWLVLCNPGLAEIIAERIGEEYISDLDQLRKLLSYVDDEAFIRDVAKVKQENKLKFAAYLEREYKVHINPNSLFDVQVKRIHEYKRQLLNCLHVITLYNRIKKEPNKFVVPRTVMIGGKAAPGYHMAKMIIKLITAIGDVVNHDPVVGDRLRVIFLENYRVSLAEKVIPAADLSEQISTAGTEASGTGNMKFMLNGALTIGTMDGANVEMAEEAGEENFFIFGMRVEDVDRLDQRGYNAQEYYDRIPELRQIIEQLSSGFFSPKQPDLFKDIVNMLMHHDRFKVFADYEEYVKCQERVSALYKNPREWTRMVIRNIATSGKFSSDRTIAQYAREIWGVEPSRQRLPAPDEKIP

[2] = target: T2, Glycogen phosphorylase, liver form (Rattus norvegicus, UniProt P09811); assay: Inhibition of glycogen phosphorylase in Wistar rat hepatocytes assessed as decrease in glucagon stimulated glucose release after 3 hrs by glucose oxidase method; format: cell-based, Hepatocyte
T2 sequence (P09811 whole entry): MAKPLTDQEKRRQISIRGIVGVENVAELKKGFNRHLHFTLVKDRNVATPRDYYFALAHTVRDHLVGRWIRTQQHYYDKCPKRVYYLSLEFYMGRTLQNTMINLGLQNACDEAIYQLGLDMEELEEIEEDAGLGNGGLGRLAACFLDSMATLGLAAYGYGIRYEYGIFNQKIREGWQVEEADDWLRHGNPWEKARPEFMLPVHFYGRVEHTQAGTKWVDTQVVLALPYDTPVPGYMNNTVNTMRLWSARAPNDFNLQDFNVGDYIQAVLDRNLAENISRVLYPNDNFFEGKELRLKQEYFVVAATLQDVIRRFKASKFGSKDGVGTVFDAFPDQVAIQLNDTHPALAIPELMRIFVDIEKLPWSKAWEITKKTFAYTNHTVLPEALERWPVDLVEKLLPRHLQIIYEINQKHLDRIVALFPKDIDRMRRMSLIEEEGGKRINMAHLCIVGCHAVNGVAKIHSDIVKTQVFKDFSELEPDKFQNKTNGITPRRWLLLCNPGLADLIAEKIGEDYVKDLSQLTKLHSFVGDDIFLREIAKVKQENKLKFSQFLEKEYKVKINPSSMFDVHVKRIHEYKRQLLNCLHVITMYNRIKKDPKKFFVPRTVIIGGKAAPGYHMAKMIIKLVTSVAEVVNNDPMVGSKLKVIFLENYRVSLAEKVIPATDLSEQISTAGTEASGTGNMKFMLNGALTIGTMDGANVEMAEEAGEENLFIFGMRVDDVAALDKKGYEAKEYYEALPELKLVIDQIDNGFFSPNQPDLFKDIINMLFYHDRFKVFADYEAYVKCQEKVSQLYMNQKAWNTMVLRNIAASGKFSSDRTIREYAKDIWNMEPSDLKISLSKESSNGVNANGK
Method in brief: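 Hepatocytes from male Wistar rats (160-220 g) isolated by two-step perfusion, viability >75%. Seeded at 830,000 cells/well, then cultured 24 h with 100 nM dexamethasone. Incubated 3 h in Hepes-bicarbonate buffer pH 7.4 with 0.1% BSA, 100 nM glucagon and inhibitor at several concentrations. Supernatant glucose measured by glucose oxidase (A492). IC50 taken from % of glucagon-stimulated value, mean of three independent experiments.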

[3] = target: T3, Glycogen phosphorylase, liver form (Homo sapiens, UniProt P06737); assay: Inhibition of glycogen phosphorylase in human hepatocytes assessed as decrease in glucagon stimulated glucose release after 3 hrs by glucose oxidase method; format: cell-based, Hepatocyte
T3 sequence (P06737 whole entry): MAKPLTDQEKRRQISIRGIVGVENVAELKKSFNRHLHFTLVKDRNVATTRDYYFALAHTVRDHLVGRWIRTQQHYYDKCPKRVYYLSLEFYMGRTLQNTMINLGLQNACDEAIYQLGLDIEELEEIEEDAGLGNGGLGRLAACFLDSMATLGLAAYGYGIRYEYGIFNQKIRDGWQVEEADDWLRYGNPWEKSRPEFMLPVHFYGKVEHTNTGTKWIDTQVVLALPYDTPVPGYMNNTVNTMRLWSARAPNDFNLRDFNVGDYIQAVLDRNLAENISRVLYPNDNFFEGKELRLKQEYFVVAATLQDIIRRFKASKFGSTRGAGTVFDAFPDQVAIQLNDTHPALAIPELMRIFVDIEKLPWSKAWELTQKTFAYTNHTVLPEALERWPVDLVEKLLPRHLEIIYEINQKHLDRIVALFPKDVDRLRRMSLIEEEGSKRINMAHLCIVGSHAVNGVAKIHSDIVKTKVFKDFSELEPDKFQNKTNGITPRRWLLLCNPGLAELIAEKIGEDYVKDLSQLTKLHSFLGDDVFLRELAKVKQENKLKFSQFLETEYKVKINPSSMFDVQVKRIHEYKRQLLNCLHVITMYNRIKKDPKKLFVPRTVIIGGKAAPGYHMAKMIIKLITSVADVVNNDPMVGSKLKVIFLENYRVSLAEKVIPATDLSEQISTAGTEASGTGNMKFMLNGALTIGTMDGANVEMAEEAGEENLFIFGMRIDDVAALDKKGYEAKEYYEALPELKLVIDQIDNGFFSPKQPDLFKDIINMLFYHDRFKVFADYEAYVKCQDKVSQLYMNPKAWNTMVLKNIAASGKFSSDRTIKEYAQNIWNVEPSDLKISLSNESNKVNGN
Method in brief: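 Human hepatocytes isolated by two-step perfusion of surgical liver pieces and seeded at 1×10⁶/well. Glycogen-loaded for 20 h in medium containing insulin, dexamethasone and 4.5 g/L glucose. Then 3 h in glucose-free DMEM with 100 nM glucagon and inhibitor at several concentrations. Supernatant glucose measured by glucose oxidase (A492). IC50 from % of glucagon-stimulated value, triplicates across 3-5 cultures.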

[4] = target: T3, Glycogen phosphorylase, liver form; assay: Inhibition of glycogen phosphorylase in human hepatocytes assessed as glucagon stimulated glycogen content after 3 hrs by colorimetric GOD method; format: cell-based, Hepatocyte
Method in brief: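 Human hepatocytes, glycogen-loaded 20 h, then 3 h in glucose-free DMEM with 100 nM glucagon and inhibitor. Washed cells digested with amyloglucosidase (0.75 UI/mL, acetate pH 4.8) for 2 h at 40 °C. Released glucose quantified by glucose oxidase. IC50 from % of glucagon-stimulated glycogen, triplicates across 3-5 cultures.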

Rattus norvegicus [5] = assay: Anti-hyperglycemic activity in Zucker fa/fa rat model assessed as decrease in liver glucose production at 7.5 mg/kg, po administered as single dose for 20 mins followed by glucagon challenge measured for 45 mins by glucose oxidase method; format: functional; parameters: scale not given: the % may be the effect or the level left
Method in brief: (§1)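 Acute glucagon challenge in male Zucker fa/fa rats, 10-13 weeks old, 3 treated and 3 vehicle per experiment. Single oral dose (7.5-90 mg/kg range; vehicle 4-5 mL/kg po) given 65 min before the final blood glucose reading. Glucagon 200 µg/kg SC. Tail-vein plasma taken at 0, 10, 20 and 45 min, glucose by glucose oxidase. Hepatic glucose production read as 45-min AUC.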

Rattus norvegicus [6] = assay: Anti-hyperglycemic activity in Zucker fa/fa rat model assessed as decrease in liver glucose production at 15 mg/kg, po administered as single dose for 20 mins followed by glucagon challenge measured for 45 mins by glucose oxidase method; format: functional; parameters: scale not given: the % may be the effect or the level left; method in brief: as §1
Rattus norvegicus [7] = assay: Anti-hyperglycemic activity in Zucker fa/fa rat model assessed as decrease in liver glucose production at 30 mg/kg, po administered as single dose for 20 mins followed by glucagon challenge measured for 45 mins by glucose oxidase method; format: functional; parameters: scale not given: the % may be the effect or the level left; method in brief: as §1
Rattus norvegicus [8] = assay: Anti-hyperglycemic activity in Zucker fa/fa rat model assessed as decrease in liver glucose production at 60 mg/kg, po administered as single dose for 20 mins followed by glucagon challenge measured for 45 mins by glucose oxidase method; format: functional; parameters: scale not given: the % may be the effect or the level left; method in brief: as §1
Rattus norvegicus [9] = assay: Anti-hyperglycemic activity in Zucker fa/fa rat model assessed as decrease in hepatic glucose production at 30 mg/kg, po administered for 4 days followed by glucagon challenge for 2 days measured for 45 mins; format: functional; parameters: scale not given: the % may be the effect or the level left
Method in brief: (§2)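 Male Zucker fa/fa rats, 10-13 weeks old, after 5 days of stabilization; 3 dosed and 3 vehicle controls. Daily oral dosing at 30 mg/kg for 4 days, then glucagon challenge (200 µg/kg, scapular SC). Tail-vein blood taken at 0, 10, 20 and 45 min. Plasma glucose by glucose oxidase, insulin by radioimmunoassay, each expressed as delta from basal. Glucose output given as 45-min AUC.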

Rattus norvegicus [10] = assay: Anti-hyperglycemic activity in glucagon challenged Zucker fa/fa rat model assessed as decrease in insulinemia at 30 mg/kg, po administered for 6 days measured for 60 mins post last dose by OGTT relative to control; format: functional, organism-based
Method in brief: (§3)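 Zucker fa/fa rats received 30 mg/kg po daily for 6 days, with a glucagon challenge after day 4. They were then fasted overnight and given an OGTT (glucose 3 g/kg). Tail-vein plasma glucose measured by glucose oxidase and insulin by radioimmunoassay, each expressed as delta from basal per rat.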

Rattus norvegicus [11] = assay: Anti-hyperglycemic activity in glucagon challenged Zucker fa/fa rat model assessed as decrease in glycaemia at 30 mg/kg, po administered for 6 days measured for 60 mins post last dose by OGTT relative to control; format: functional, organism-based; method in brief: as §3
Rattus norvegicus [12] = assay: Anti-hyperglycemic activity in po dosed Zucker fa/fa rat model assessed as decrease in liver glucose production administered 20 mins followed by glucagon challenge measured for 45 mins by glucose oxidase method; format: functional, organism-based; method in brief: as §1
Rattus norvegicus [13] = assay: Anti-hyperglycemic activity in Zucker fa/fa rat model assessed as decrease in insulin output at 30 mg/kg, po administered for 4 days followed by glucagon challenge for 2 days measured for 45 mins; format: functional, organism-based; method in brief: as §2
[14] = target: T1, Glycogen phosphorylase, muscle form; assay: Competitive inhibition of rabbit muscle glycogen phosphorylase b by Lineweaver-Burk plot analysis in presence of glucose 1-phosphate

IC50 [1] | IC50 [2] | IC50 [3] | IC50 [4] | Structure (SMILES) | also measured
81.3 µM | > 100 µM | > 100 µM | > 100 µM | OC[C@H]1O[C@@]2(CC(c3ccc4c(c3)OCO4)=NO2)[C@H](O)[C@@H](O)[C@@H]1O | –
325 µM | > 100 µM | > 100 µM | > 100 µM | COc1cc(OC)cc(C2=NO[C@@]3(C2)O[C@H](CO)[C@@H](O)[C@H](O)[C@H]3O)c1 | –
5.6 µM | > 100 µM | > 100 µM | > 100 µM | CSc1ccc(C2=NO[C@@]3(C2)O[C@H](CO)[C@@H](O)[C@H](O)[C@H]3O)cc1 | –
– | 36 µM | 20 µM | 14.2 µM | OC[C@H]1O[C@@]2(CC(c3ccc4ccccc4c3)=NO2)[C@H](O)[C@@H](O)[C@@H]1O | Activity (Rattus norvegicus [5]): 3%; Activity (Rattus norvegicus [6]): 18%; Activity (Rattus norvegicus [7]): 30%; Activity (Rattus norvegicus [8]): 33%; Activity (Rattus norvegicus [9]): 19%; Activity (Rattus norvegicus [10]): Active; Activity (Rattus norvegicus [11]): inactive; Activity (Rattus norvegicus [12]): Dose-dependent effect; Activity (Rattus norvegicus [13]): Active
280 µM | – | – | – | OC[C@H]1O[C@@]2(CC(c3cc4ccccc4[nH]3)=NO2)[C@H](O)[C@@H](O)[C@@H]1O | –
27.7 µM | – | – | – | COc1ccc2cc(C3=NO[C@@]4(C3)O[C@H](CO)[C@@H](O)[C@H](O)[C@H]4O)ccc2c1 | –
– | – | – | – | O=C1CNC(=O)[C@@]2(N1)O[C@H](CO)[C@@H](O)[C@H](O)[C@H]2O | Ki [14]: 59.7 µM
25 µM | – | – | – | OC[C@H]1O[C@@]2(CC(c3cc4ccccc4o3)=NO2)[C@H](O)[C@@H](O)[C@@H]1O | –
13.3 µM | > 100 µM | > 100 µM | > 100 µM | OC[C@H]1O[C@@]2(CC(c3ccc4c(c3)OCCO4)=NO2)[C@H](O)[C@@H](O)[C@@H]1O | –
800 µM | – | – | – | OC[C@H]1O[C@@]2(CC(c3c[nH]c4ccccc34)=NO2)[C@H](O)[C@@H](O)[C@@H]1O | –
6.1 µM | – | – | – | OC[C@H]1O[C@@]2(CC(c3nc4ccccc4s3)=NO2)[C@H](O)[C@@H](O)[C@@H]1O | –
– | 13.6 µM | 2.5 µM | 2.38 µM | CC(=O)OC[C@H]1O[C@@]2(CC(c3ccc4ccccc4c3)=NO2)[C@H](OC(C)=O)[C@@H](OC(C)=O)[C@@H]1OC(C)=O | –
80.5 µM | > 100 µM | > 100 µM | > 100 µM | OC[C@H]1O[C@@]2(CC(c3cc4ccccc4c4ccccc34)=NO2)[C@H](O)[C@@H](O)[C@@H]1O | –
10 µM | – | – | – | OC[C@H]1O[C@@]2(CC(c3cc4ccccc4s3)=NO2)[C@H](O)[C@@H](O)[C@@H]1O | –
1.54 µM | 30.1 µM | 22.2 µM | 13.8 µM | OC[C@H]1O[C@@]2(CC(c3ccc4cc(O)ccc4c3)=NO2)[C@H](O)[C@@H](O)[C@@H]1O | –
